{"source": "ChEMBL document CHEMBL4049387", "about": "“Combination of l-Carnitine with Lipophilic Linkage-Donating Gemcitabine Derivatives as Intestinal Novel Organic Cation Transporter 2-Targeting Oral Prodrugs” (J Med Chem, 2017)", "key": {"Mus musculus [1]": {"test_system": "Mus musculus", "assay": "Toxicity in Kunming mouse assessed as fibrosis in spleen at 102 mg/kg, po administered once daily for 14 days by hematoxylin/eosin staining based optical microscopic analysis", "assay_type": "organism-based", "details": "in vivo, 336 h; call rule not given here", "in_short": "(§1)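 Kunming mice, four per group, dosed orally once daily for 14 days with 102 mg/kg or saline control; body weight recorded every other day. Heart, liver, spleen, lung and kidney fixed in 10% buffered formalin, paraffin-embedded, sectioned, stained with hematoxylin and eosin, and examined by optical microscopy.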"}, "[2]": {"target": "T1, Organic cation/carnitine transporter 2 (Homo sapiens, UniProt O76082)", "T1 sequence (O76082 whole entry)": "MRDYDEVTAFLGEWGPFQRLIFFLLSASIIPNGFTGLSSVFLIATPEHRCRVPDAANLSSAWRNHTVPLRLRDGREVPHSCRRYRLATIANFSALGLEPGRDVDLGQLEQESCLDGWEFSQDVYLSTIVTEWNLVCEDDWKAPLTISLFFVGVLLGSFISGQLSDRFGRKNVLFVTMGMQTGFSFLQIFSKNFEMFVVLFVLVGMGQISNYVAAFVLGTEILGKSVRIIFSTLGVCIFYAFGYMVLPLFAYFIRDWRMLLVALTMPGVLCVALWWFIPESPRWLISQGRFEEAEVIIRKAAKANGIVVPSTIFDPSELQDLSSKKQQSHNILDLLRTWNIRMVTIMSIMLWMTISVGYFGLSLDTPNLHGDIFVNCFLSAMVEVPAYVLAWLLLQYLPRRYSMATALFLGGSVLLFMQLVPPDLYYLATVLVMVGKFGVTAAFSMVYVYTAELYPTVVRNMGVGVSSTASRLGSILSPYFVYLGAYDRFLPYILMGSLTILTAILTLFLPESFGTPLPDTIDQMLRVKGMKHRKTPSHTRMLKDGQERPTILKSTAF", "assay": "Ratio of drug transport assessed as OCTN2 transporter mediated cell permeability in human Caco2 cells at 25 uM in absence of L-carnitine to drug transport assessed as OCTN2 transporter mediated cell permeability in human Caco2 cells at 25 uM in presence of L-carnitine", "assay_type": "ADME, cell-based", "details": "caco-2, 25 µM", "in_short": "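Caco-2 cells seeded at 1.0×10^5 cells/well on 0.4 µm polycarbonate inserts, cultured 21 days in MEM; monolayers with TEER over 250 Ω·cm² used. Compound at 25 µM final in HBSS, added apically, with or without 100 µM L-carnitine, 37 °C. Basolateral samples taken at 15, 30, 45, 60, 90, 120 min. Analysed by UPLC-MS/MS to give Papp. Triplicate runs.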"}, "[3]": {"assay": "Half life in pH 1.2 phosphate buffer at 5 uM by HPLC method", "assay_type": "physicochemical", "in_short": "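Compound dissolved at 5 µM in phosphate buffer (pH 1.2, 6.8 or 7.4), held at 37 °C for 24 h. Aliquots taken at intervals and analysed by HPLC. t1/2 = 0.693/k from linear regression of pseudo-first-order kinetics.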"}, "Heart": {"test_system": "Heart", "assay": "Drug uptake in mouse heart at 102 mg/kg, po administered as single dose at 0.5 hrs post dose", "assay_type": "ADME, organism-based", "details": "in vivo", "in_short": "(§2)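 Mice, three per time point, single oral dose of 102 mg/kg (equivalent to 50 mg/kg gemcitabine). Heart, liver, spleen, lung, kidney and brain collected at 0.16, 0.5 and 2 h, rinsed in saline. 0.3 g tissue homogenized 1 min in 1 mL saline, spun 13,000 rpm 4 °C 5 min. Gemcitabine measured in supernatant.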"}, "[4]": {"assay": "Half life in rat hepatic homogenates at 5 uM by HPLC method", "assay_type": "ADME, tissue-based, Liver", "in_short": "(§3)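 Compound at 5 µM final in rat plasma, 20% rat hepatic homogenate or 20% rat intestinal homogenate at 37 °C for 24 h. Homogenates made by homogenizing 0.3 g saline-washed tissue in 1 mL saline, spun 13,000 rpm 4 °C 5 min. Sampled at intervals, analysed by HPLC. t1/2 = 0.693/k.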"}, "Mus musculus [5]": {"test_system": "Mus musculus", "assay": "Toxicity in Kunming mouse assessed as inflammatory infiltrates in kidney at 102 mg/kg, po administered once daily for 14 days by hematoxylin/eosin staining based optical microscopic analysis", "assay_type": "organism-based", "details": "in vivo, 336 h", "in_short": "as §1"}, "[6]": {"assay": "Half life in rat intestinal homogenates at 5 uM by HPLC method", "assay_type": "ADME, tissue-based, Intestine", "in_short": "as §3"}, "Mus musculus [7]": {"test_system": "Mus musculus", "assay": "Toxicity in Kunming mouse assessed as inflammatory infiltrates in lung at 102 mg/kg, po administered once daily for 14 days by hematoxylin/eosin staining based optical microscopic analysis", "assay_type": "organism-based", "details": "in vivo, 336 h", "in_short": "(§4)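 Kunming mice, four per group, dosed orally once daily for 14 days with test article or physiological saline control, body weight recorded every other day. After sacrifice, heart, liver, spleen, lung and kidney were fixed at once in 10% buffered formalin, paraffin-embedded, sectioned, H&E stained and examined by optical microscopy for hydropic degeneration, inflammatory infiltrates and fibrosis.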"}, "OCTN2": {"test_system": "OCTN2", "assay": "Ratio of drug transport in OCTN2 (unknown origin) expressing HEK293 cells assessed as transporter-mediated drug uptake at 25 uM to drug uptake in HEK293 cells at 25 uM", "assay_type": "ADME, cell-based", "details": "human, HEK293 cells expressing OCTN2, against HEK293 cells", "in_short": "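OCTN2-transfected HEK293 cells and mock HEK293 cells incubated with 25 µM compound at 37 °C for 15 min, then cellular uptake measured; n = 2.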"}, "Spleen [8]": {"test_system": "Spleen", "assay": "Drug uptake in mouse spleen at 102 mg/kg, po administered as single dose at 0.5 hrs post dose", "assay_type": "ADME, organism-based", "details": "in vivo", "in_short": "as §2"}, "Mus musculus [9]": {"test_system": "Mus musculus", "assay": "Toxicity in Kunming mouse assessed as inflammatory infiltrates in spleen at 102 mg/kg, po administered once daily for 14 days by hematoxylin/eosin staining based optical microscopic analysis", "assay_type": "organism-based", "details": "in vivo, 336 h", "in_short": "as §4"}, "Mus musculus [10]": {"test_system": "Mus musculus", "assay": "Toxicity in Kunming mouse assessed as […] degeneration in spleen at 102 mg/kg, po administered once daily for 14 days by hematoxylin/eosin staining based optical microscopic analysis", "assay_type": "organism-based", "details": "in vivo, 336 h", "in_short": "as §1"}, "[11]": {"target": "T1, Organic cation/carnitine transporter 2", "assay": "Drug transport assessed as Vmax for OCTN2 transporter mediated drug uptake in human Caco2 cells after 10 mins by Eadie-Hofstee plot method", "assay_type": "ADME, cell-based", "details": "caco-2, 10 min"}, "Spleen [12]": {"test_system": "Spleen", "assay": "Drug uptake in mouse spleen at 102 mg/kg, po administered as single dose at 2 hrs post dose", "assay_type": "ADME, organism-based", "details": "in vivo", "in_short": "as §2"}, "Lung": {"test_system": "Lung", "assay": "Drug uptake in mouse lung at 102 mg/kg, po administered as single dose at 2 hrs post dose", "assay_type": "ADME, organism-based", "details": "in vivo", "in_short": "as §2"}, "Mus musculus [13]": {"test_system": "Mus musculus", "assay": "Toxicity in Kunming mouse assessed as fibrosis in kidney at 102 mg/kg, po administered once daily for 14 days by hematoxylin/eosin staining based optical microscopic analysis", "assay_type": "organism-based", "details": "in vivo, 336 h", "in_short": "as §1"}, "BXPC-3": {"test_system": "BXPC-3", "assay": "Cytotoxicity against human BxPC3 cells assessed as decrease in cell viability after 48 hrs by MTT assay", "assay_type": "functional, cell-based", "in_short": "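BxPC-3 and Caco-2 cells exposed to compounds for 48 h. Viability read by MTT assay kit. IC50 calculated from dose-response.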"}, "Mus musculus [14]": {"test_system": "Mus musculus", "assay": "Toxicity in Kunming mouse assessed as fibrosis in lung at 102 mg/kg, po administered once daily for 14 days by hematoxylin/eosin staining based optical microscopic analysis", "assay_type": "organism-based", "details": "in vivo, 336 h", "in_short": "as §1"}}}
{"smiles": "C[N+](C)(C)CC(CC(=O)[O-])OC(=O)CCCCC(=O)Nc1ccn([C@@H]2O[C@H](CO)[C@@H](O)C2(F)F)c(=O)n1", "note": "(some centres undefined)", "values": [{"measurement": "Activity", "setting": "Mus musculus [1]", "value": "Non-Toxic"}, {"measurement": "Ratio", "setting": "[2]", "value": "1.6 to 3.6"}, {"measurement": "half-life at 5 µM", "setting": "[3]", "value": 4.4, "unit": "h"}, {"measurement": "Drug uptake", "setting": "Heart", "value": "Active"}, {"measurement": "half-life at 5 µM", "setting": "[4]", "value": 17.4, "unit": "h"}, {"measurement": "Activity", "setting": "Mus musculus [5]", "value": "Non-Toxic"}, {"measurement": "half-life at 5 µM", "setting": "[6]", "value": 78.7, "unit": "h"}, {"measurement": "Activity", "setting": "Mus musculus [7]", "value": "Non-Toxic"}, {"measurement": "uptake ratio at 25 µM", "setting": "OCTN2", "value": "3 to 8"}, {"measurement": "Drug uptake", "setting": "Spleen [8]", "value": "Active"}, {"measurement": "Activity", "setting": "Mus musculus [9]", "value": "Non-Toxic"}, {"measurement": "Activity", "setting": "Mus musculus [10]", "value": "Non-Toxic"}, {"measurement": "Vmax", "setting": "[11]", "value": 0.286, "unit": "nmol/mg"}, {"measurement": "Drug uptake", "setting": "Spleen [12]", "value": "Not Active"}, {"measurement": "Drug uptake", "setting": "Lung", "value": "Not Active"}, {"measurement": "Activity", "setting": "Mus musculus [13]", "value": "Non-Toxic"}, {"measurement": "Activity", "setting": "BXPC-3", "value": "Dose-dependent effect"}, {"measurement": "IC50", "setting": "BXPC-3; BXPC-3, 48 h", "value": 320, "unit": "nM"}, {"measurement": "Activity", "setting": "Mus musculus [14]", "value": "Non-Toxic"}]}
